In ChEMBL document CHEMBL3621143, “Discovery of BMS-641988, a Novel Androgen Receptor Antagonist for the Treatment of Prostate Cancer” (ACS Med Chem Lett, 2015):

Legend:
Androgen receptor [1] = biological target: T1, Androgen receptor (Homo sapiens, UniProt P10275); experiment: Displacement of [3H]-DHT from androgen receptor in human MDA-MB-453 cells after 90 mins by TopCount analysis; type: cell-based
T1 sequence (P10275 whole entry): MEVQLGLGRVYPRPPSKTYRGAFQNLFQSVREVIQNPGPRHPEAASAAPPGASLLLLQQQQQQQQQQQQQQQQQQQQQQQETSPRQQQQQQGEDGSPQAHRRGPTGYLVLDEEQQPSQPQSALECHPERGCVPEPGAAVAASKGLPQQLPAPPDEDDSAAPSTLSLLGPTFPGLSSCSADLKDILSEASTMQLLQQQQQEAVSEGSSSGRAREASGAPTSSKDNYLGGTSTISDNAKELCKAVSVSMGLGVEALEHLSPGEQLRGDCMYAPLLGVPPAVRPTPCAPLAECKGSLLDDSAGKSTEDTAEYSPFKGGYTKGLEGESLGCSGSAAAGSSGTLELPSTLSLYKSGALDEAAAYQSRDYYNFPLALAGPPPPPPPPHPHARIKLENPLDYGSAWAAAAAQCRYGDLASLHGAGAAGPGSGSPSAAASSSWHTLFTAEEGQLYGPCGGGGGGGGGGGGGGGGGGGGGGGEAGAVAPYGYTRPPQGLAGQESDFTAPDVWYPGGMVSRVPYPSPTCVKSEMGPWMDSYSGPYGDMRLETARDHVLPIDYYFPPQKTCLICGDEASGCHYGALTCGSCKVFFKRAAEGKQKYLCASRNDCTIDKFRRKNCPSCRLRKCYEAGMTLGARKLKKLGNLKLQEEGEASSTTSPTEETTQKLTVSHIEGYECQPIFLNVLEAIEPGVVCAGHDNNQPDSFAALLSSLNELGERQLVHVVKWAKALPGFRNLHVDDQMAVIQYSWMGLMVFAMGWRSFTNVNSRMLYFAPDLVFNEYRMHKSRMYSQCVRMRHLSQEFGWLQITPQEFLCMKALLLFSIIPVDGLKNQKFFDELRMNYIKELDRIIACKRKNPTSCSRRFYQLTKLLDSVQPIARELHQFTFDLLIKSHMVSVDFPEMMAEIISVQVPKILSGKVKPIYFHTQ

Androgen receptor [2] = biological target: T1, Androgen receptor; experiment: Antagonist activity at androgen receptor in human MDA-MB-453 cells assessed as inhibition of DHT-induced PSA expression by alkaline phosphatase reporter gene assay; type: cell-based
Rattus norvegicus = experiment: In vivo antagonist activity at androgen receptor in immature Sprague-Dawley rat prostate weight model assessed as testosterone propionate-induced weight of seminal vesicles over full body weight at 1 mg/kg, po qd administered for 4 days; type: functional; design: scale not given: the % may be the effect or the level left
Method in brief: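 Immature rat prostate weight PK/PD model. Oral dosing once daily at 1 or 10 mg/kg for 4 days. Seminal vesicle weight expressed as % of full body weight, n=3, scaled so testosterone-treated control = 100% and sham = 10%.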

Hepatocyte [3] = experiment: Drug metabolism in mouse hepatocytes assessed per 10^6 cells; type: ADME, cell-based
Method in brief: (§1)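 Metabolic rate in mouse, rat, dog, monkey and human hepatocyte incubations, expressed as pmol/min/10^6 cells.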

Cytochrome P450 1A2 = biological target: T2, Cytochrome P450 1A2 (Homo sapiens, UniProt P05177); experiment: Inhibition of human CYP1A2; type: ADME
T2 sequence (P05177 whole entry): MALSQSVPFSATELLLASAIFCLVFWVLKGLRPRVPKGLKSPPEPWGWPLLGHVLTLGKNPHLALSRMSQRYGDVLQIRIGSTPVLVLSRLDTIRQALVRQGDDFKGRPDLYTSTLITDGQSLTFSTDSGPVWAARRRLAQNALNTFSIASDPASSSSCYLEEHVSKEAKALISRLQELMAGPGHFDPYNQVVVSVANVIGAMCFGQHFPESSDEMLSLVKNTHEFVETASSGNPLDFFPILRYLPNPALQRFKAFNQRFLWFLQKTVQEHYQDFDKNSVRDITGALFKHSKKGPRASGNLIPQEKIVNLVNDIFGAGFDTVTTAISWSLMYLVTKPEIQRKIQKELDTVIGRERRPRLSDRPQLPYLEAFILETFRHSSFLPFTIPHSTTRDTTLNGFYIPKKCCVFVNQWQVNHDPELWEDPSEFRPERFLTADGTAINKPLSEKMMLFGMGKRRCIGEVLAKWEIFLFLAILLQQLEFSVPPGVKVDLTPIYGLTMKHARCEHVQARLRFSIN

[4] = biological target: T3, Nuclear receptor subfamily 1 group I member 2 (Homo sapiens, UniProt O75469); experiment: Transactivation of human PXR; type: ADME
T3 sequence (O75469 whole entry): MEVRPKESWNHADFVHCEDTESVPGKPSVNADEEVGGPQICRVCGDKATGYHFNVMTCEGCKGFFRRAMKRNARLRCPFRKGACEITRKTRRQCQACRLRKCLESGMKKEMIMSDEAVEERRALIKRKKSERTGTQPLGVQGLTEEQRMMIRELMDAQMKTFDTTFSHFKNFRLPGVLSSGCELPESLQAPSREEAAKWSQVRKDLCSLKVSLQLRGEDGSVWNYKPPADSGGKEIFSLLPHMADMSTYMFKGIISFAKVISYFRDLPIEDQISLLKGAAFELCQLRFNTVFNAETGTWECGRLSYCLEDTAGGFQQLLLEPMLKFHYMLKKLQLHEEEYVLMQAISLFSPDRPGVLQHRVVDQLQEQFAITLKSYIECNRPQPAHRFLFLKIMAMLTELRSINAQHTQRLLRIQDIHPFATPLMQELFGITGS

hERG = hERG (Homo sapiens, UniProt Q12809); experiment: Inhibition of human ERG at 30 uM relative to control
[5] = Fraction unbound in rat plasma by equilibrium dialysis method; type: ADME, cell-free
Method in brief: (§2)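 Plasma protein binding measured by equilibrium dialysis in mouse, rat, dog and human plasma, reported as % free.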

[6] = Fraction unbound in dog plasma by equilibrium dialysis method; type: ADME, cell-free, Canis lupus familiaris; method in brief: as §2
[7] = Fraction unbound in human plasma by equilibrium dialysis method; type: ADME, cell-free; method in brief: as §2
Hepatocyte [8] = experiment: Drug metabolism in rat hepatocytes assessed per 10^6 cells; type: ADME, cell-based; method in brief: as §1
Hepatocyte [9] = experiment: Drug metabolism in human hepatocytes assessed per 10^6 cells; type: ADME, cell-based; method in brief: as §1
[10] = Half life in mouse at 5 mg/kg, iv and 10 mg/kg, po; type: ADME, organism-based; settings: in vivo
Method in brief: (§3)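 Single IV and oral doses in mouse and rat (IV 5, PO 10 mg/kg) and dog (IV 1, PO 2 mg/kg). Half-life, clearance, AUC0-∞ (µM*h) and %F derived from the plasma profiles.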

[11] = Clearance in mouse at 5 mg/kg, iv and 10 mg/kg, po; type: ADME, organism-based; settings: in vivo; method in brief: as §3
[12] = AUC (0 to infinity) in mouse at 10 mg/kg, po; type: ADME, organism-based; design: dose 10 mg/kg, route oral, time infinity; settings: in vivo; method in brief: as §3
[13] = Clearance in rat at 5 mg/kg, iv and 10 mg/kg, po; type: ADME, organism-based; settings: in vivo; method in brief: as §3
[14] = AUC (0 to infinity) in rat at 5 mg/kg, iv; type: ADME, organism-based; design: dose 5 mg/kg, route intravenous, time infinity; settings: in vivo; method in brief: as §3
[15] = AUC (0 to infinity) in rat at 10 mg/kg, po; type: ADME, organism-based; design: dose 10 mg/kg, route oral, time infinity; settings: in vivo; method in brief: as §3
[16] = Half life in dog at 1 mg/kg, iv and 2 mg/kg, po; type: ADME, organism-based, Canis lupus familiaris; settings: in vivo; method in brief: as §3
[17] = AUC (0 to infinity) in dog at 1 mg/kg, iv; type: ADME, organism-based, Canis lupus familiaris; design: dose 1 mg/kg, route intravenous, time infinity; settings: in vivo; method in brief: as §3
[18] = AUC (0 to infinity) in dog at 2 mg/kg, po; type: ADME, organism-based, Canis lupus familiaris; design: dose 2 mg/kg, time infinity, route oral; settings: in vivo; method in brief: as §3
[19] = Oral bioavailability in dog at 2 mg/kg; type: ADME, organism-based, Canis lupus familiaris; settings: in vivo; method in brief: as §3

hERG, sequence (Q12809 whole entry): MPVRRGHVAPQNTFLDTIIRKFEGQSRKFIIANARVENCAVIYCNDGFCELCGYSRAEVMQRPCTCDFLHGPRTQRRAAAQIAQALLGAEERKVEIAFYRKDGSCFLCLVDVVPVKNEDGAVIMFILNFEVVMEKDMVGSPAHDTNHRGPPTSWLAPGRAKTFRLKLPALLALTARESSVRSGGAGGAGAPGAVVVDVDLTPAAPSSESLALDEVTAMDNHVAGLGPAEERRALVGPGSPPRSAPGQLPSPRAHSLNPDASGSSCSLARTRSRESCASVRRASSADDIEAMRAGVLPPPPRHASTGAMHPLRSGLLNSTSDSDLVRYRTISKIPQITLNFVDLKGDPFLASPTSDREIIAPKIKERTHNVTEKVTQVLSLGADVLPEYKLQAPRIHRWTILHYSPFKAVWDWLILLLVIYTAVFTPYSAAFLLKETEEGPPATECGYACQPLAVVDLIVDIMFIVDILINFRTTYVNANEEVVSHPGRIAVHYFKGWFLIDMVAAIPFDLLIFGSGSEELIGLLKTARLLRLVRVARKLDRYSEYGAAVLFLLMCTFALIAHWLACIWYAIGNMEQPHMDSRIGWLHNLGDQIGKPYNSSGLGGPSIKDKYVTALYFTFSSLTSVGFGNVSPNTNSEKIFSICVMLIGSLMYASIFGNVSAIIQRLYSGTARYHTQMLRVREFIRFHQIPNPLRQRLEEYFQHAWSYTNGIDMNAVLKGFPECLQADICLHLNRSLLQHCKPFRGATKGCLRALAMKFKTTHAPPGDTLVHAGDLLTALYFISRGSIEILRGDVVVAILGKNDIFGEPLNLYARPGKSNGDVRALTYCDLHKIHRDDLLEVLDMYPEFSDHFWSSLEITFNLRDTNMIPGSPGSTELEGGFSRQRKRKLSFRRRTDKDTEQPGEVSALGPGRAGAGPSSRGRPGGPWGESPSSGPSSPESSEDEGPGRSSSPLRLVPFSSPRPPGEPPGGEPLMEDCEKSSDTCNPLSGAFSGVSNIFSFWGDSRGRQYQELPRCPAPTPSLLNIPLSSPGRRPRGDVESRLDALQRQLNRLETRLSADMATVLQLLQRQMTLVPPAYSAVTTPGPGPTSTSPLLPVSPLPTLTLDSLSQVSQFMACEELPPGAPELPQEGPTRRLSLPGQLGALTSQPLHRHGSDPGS

CCS(=O)(=O)N[C@@H]1C[C@]2(C)O[C@]1(C)[C@@H]1C(=O)N(c3ccc(C#N)c(C(F)(F)F)c3)C(=O)[C@@H]12
Ki (Androgen receptor [1]): 1.7 nM
IC50 (Androgen receptor [2]): 16 nM
Activity (Rattus norvegicus): 58%
Drug metabolism (Hepatocyte [3]): 0 pmol/min
IC50 (Cytochrome P450 1A2): > 40000 nM
EC50 [4]: > 50000 nM
inhibition at 30 µM (hERG): 0%
fraction unbound [5]: 0.106
fraction unbound [6]: 0.165
fraction unbound [7]: 0.104
Drug metabolism (Hepatocyte [8]): 26 pmol/min
Drug metabolism (Hepatocyte [9]): 2 pmol/min
half-life [10]: 2.4 h
clearance [11]: 4.5 mL/min/kg
AUC(0-inf) [12]: 74.1 µM·h
clearance [13]: 6.5 mL/min/kg
AUC(0-inf) [14]: 31.7 µM·h
AUC(0-inf) [15]: 40.5 µM·h
half-life [16]: 21.8 h
AUC(0-inf) [17]: 102 µM·h
AUC(0-inf) [18]: 160 µM·h
bioavailability [19]: 79%
